The values below come from BindingDB's records for doi:10.1021/jm00089a014 (Genentech, 1992).

*1 amine or outer side, *2 acyl side, *3 side chain or, on linkers, in order; H or OH if unused. Where a SMILES comes first, the peptide text is derived from it. Bridges are numbered along the chain shown (N, C = ends). [ ]: non-standard residue; d: D form. Cys(O)(CH2CO) = O=C([C@H](C[S+]([O-])CC(=O)[*:3])N[*:1])[*:2] A value given as a limit tells only on which side of the number the result lay.

The IC50 is the midpoint of a concentration-inhibition curve.

Chain of Integrin alpha-IIb/beta-3 (P05106 27-788 limits assumed): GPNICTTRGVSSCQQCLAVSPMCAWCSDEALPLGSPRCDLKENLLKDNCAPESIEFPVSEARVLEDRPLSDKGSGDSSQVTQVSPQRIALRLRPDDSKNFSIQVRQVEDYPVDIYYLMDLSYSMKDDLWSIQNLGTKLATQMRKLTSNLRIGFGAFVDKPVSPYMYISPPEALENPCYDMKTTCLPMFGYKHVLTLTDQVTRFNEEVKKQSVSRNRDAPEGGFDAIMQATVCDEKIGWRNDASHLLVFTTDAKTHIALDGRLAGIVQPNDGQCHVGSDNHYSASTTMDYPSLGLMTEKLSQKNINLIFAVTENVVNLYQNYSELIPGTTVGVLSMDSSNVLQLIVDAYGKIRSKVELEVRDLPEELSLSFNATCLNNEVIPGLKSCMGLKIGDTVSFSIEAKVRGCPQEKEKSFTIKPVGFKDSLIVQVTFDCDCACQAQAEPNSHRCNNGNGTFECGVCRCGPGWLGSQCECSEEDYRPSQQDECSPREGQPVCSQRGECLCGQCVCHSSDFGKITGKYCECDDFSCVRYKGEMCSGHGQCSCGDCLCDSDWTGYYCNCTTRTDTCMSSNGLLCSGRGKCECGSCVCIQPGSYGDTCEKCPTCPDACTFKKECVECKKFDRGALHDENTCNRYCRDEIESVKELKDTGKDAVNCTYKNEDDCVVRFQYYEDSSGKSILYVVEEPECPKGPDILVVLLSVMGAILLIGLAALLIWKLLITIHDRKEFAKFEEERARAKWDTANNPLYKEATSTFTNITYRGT
Chain of Integrin alpha-IIb/beta-3 (P08514 32-887 limits assumed): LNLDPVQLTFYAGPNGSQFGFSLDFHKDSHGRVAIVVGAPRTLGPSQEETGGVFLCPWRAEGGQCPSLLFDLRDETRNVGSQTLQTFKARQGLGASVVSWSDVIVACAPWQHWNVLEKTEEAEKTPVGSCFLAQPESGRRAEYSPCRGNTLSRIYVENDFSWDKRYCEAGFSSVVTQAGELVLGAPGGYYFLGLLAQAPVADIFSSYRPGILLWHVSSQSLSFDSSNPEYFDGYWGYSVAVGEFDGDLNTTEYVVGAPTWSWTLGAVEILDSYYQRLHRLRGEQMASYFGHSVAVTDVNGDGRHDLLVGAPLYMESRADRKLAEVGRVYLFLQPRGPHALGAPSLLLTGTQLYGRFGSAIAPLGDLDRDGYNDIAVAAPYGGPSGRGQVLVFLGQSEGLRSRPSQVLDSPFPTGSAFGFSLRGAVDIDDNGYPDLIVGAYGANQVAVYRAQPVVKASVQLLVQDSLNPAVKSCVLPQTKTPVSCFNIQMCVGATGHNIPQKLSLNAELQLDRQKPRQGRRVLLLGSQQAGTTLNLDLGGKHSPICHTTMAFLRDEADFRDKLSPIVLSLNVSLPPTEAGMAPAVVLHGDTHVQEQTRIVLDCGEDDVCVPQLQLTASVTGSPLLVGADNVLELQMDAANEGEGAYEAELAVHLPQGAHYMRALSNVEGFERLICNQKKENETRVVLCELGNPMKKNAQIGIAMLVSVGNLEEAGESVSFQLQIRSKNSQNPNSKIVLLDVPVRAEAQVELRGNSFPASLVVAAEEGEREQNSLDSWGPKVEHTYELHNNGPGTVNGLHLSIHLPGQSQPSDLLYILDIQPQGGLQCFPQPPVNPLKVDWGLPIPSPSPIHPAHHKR
Chain of Integrin alpha-IIb/beta-3 (P08514 891-1039 limits assumed): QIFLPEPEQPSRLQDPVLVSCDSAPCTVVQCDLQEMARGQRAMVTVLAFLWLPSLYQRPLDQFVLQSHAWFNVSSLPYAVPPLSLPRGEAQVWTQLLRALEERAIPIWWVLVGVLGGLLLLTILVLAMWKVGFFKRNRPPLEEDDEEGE

This assay has as its target Integrin alpha-IIb/beta-3 (Homo sapiens, UniProt P08514+P05106). As to the kind of experiment: Inhibition of ADP-induced platelet aggregation in human platelet-rich plasma. In outline: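 Human blood drawn into 3.8% sodium citrate (9:1); PRP from 180g spin, 12 min, 22 °C; count adjusted to 3 × 10^8/mL with PPP. PRP preincubated with test sample 5 min at 37 °C in aggregometer, then ADP 17.2 µM final. Inhibition from transmittance change at 5 min versus no-sample maximum; 12-14 concentrations over ~200-fold range; IC50 by four-parameter fit; n ≥ 3.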
`N=C(N)NCCC[C@@H]1NC(=O)CSC[C@@H](C(=O)O)NC(=O)[C@H](CC(=O)O)NC(=O)CNC1=O` ({CH2CO}-RGDC-OH; thioether N-4): the IC50 was > 2 µM.
With `N=C(N)NCCC[C@H](NC(=O)CN)C(=O)NCC(=O)N[C@@H](CC(=O)O)C(=O)N[C@@H](Cc1ccc(O)cc1)C(=O)O` (H-GRGDY-OH) the figure was 170 µM; with `N=C(N)NCCC[C@@H]1NC(=O)[C@H](CC(N)=O)NC(=O)CSC[C@@H](C(=O)O)NC(=O)[C@H](CC(=O)O)NC(=O)CNC1=O` ({CH2CO}-NRGDC-OH; thioether N-5), 0.31 µM; with `N=C(N)NCCC[C@@H]1NC(=O)[C@@H](Cc2ccccc2)NC(=O)C[S+]([O-])C[C@@H](C(=O)O)NC(=O)[C@H](CC(=O)O)NC(=O)CNC1=O` (stereo partly specified), 0.44 µM.
The figure for `CC[C@@H](C)[C@H]1NC(=O)CSC[C@@H](C(=O)O)NC(=O)[C@H](CC(=O)O)NC(=O)CNC(=O)[C@H](CCCN=C(N)N)NC1=O` is 6.08 µM.
With `N=C(N)NCCC[C@@H]1NC(=O)CNC(=O)C(c2ccc3ccccc3c2)SC[C@@H](C(=O)O)NC(=O)[C@H](CC(=O)O)NC(=O)CNC1=O` (stereo partly specified) the figure was 4 µM.
`N=C(N)NCCC[C@@H]1NC(=O)[C@@H](Cc2ccc(O)cc2)NC(=O)C[S+]([O-])C[C@@H](C(=O)O)NC(=O)[C@H](CC(=O)O)NC(=O)CNC1=O` (stereo partly specified) showed an IC50 of 0.12 µM. Compared with the last compound, the IC50 is about 33-fold lower.
With `C[C@@H]1NC(=O)CSC[C@@H](C(=O)O)NC(=O)[C@H](CC(=O)O)NC(=O)CNC(=O)[C@H](CCCNC(=N)N)NC1=O` ({CH2CO}-ARGDC-OH; thioether N-5) the figure was 0.59 µM.
`N=C(N)NCCC[C@@H]1NC(=O)[C@H]2CCCN2C(=O)CSC[C@@H](C(=O)O)NC(=O)[C@H](CC(=O)O)NC(=O)CNC1=O` ({CH2CO}-[dP]RGDC-OH; thioether N-5) displayed an IC50 of 1.96 µM.
With `CC(C)[C@@H]1NC(=O)C[S+]([O-])C[C@@H](C(=O)O)NC(=O)[C@H](CC(=O)O)NC(=O)CNC(=O)[C@H](CCCNC(=N)N)NC1=O` (stereo partly specified) (VRGD[Cys(O)(CH2CO)]-OH; lactam N-5) the figure was 0.21 µM.
With `N=C(N)NCCC[C@@H]1NC(=O)[C@H](CCC(N)=O)NC(=O)CSC[C@@H](C(=O)O)NC(=O)[C@H](CC(=O)O)NC(=O)CNC1=O` the figure was 0.68 µM; with `N=C(N)NCCC[C@@H]1NC(=O)[C@H](CCC(=O)O)NC(=O)CSC[C@@H](C(=O)O)NC(=O)[C@H](CC(=O)O)NC(=O)CNC1=O`, 4.6 µM.
With `N=C(N)NCCC[C@@H]1NC(=O)CNC(=O)[C@H](Cc2ccccc2)SC[C@@H](C(=O)O)NC(=O)[C@H](CC(=O)O)NC(=O)CNC1=O` the figure was 1.9 µM; with `N=C(N)NCCC[C@@H]1NC(=O)CNC(=O)CCSC[C@@H](C(=O)O)NC(=O)[C@H](CC(=O)O)NC(=O)CNC1=O`, 64.3 µM.
Compound `CC(C)C[C@H](NC(=O)[C@H](CC(=O)O)NC(=O)CNC(=O)[C@H](CCCNC(=N)N)NC(=O)CN)C(=O)O` (H-GRGDL-OH) yielded an IC50 of 170 µM.
The figure for `CC(C)C[C@@H]1NC(=O)CSC[C@@H](C(=O)O)NC(=O)[C@H](CC(=O)O)NC(=O)CNC(=O)[C@H](CCCNC(=N)N)NC1=O` is 0.2 µM.
